From ChEMBL document CHEMBL1141857, “Lichen metabolites. 1. Inhibitory action against leukotriene B4 biosynthesis by a non-redox mechanism” (J Nat Prod, 1999)

Tests used:
[1] = Inhibition of AAPH-induced lipid peroxidation in bovine brain phospholipid liposome; assay type: functional, tissue-based, Bos taurus
Summary of the method: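 Bovine brain phospholipid liposomes (1 mg/mL final) in 30 mM KH2PO4-KOH buffer, pH 7.4, with 10 mM AAPH and test compound at variable concentrations (acetone vehicle). Incubated 1 h at 37 °C with shaking. BHT, HCl and TBA then added; TBA-reactive material extracted into butanol and read at 532 nm against an MDA standard.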

[2] = Prooxidant activity assessed as hydroxyl radical formation at 75 uM measured as malondialdehyde per mmol of deoxyribose by deoxyribose assay; assay type: functional
Summary of the method: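 Final mixture: 2 mM 2-deoxy-D-ribose, 0.1 mM FeCl3, 30 mM KH2PO4-KOH pH 7.4, 75 μM compound, acetonitrile vehicle controls; 2 h at 37 °C with shaking. TCA and TBA added, heated 100 °C 15 min, butanol-extracted, A532 read. Calibrated against MDA from tetraethoxypropane; reported as μmol MDA/mmol deoxyribose, n = 3.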

[3] = system: Radical scavenging activity; test: Antioxidant activity assessed as DPPH radical scavenging activity at equimolar amount of compound; assay type: functional
Summary of the method: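 Test compound and DPPH mixed at equal concentrations (each […] as printed) in acetone–PBS 1:1 v/v. DPPH reduction followed spectrophotometrically at 516 nm. Reciprocal DPPH concentration plotted against time; second-order rate constant taken from slope, mean of n = 3–6.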

PMNL = test: Inhibition of LTB4 biosynthesis in A-23187-stimulated bovine PMNL cells; assay type: functional, cell-based; conditions: Bos taurus
Summary of the method: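 Bovine PMNL (10^7 cells/mL) preincubated with compound 15 min at 37 °C, then stimulated with Ca-ionophore. LTB4 and 5-HETE released after 10 min quantified by reversed-phase HPLC. Inhibition = (1 − test/control) × 100, test n = 3, control n = 6–8. IC50 interpolated from log concentration–response plot using ≥4 concentrations spanning 50%.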

Row | Compound | IC50 [1] [µM] | Activity [2] [µmol] | Activity [3] [M⁻¹ s⁻¹] | IC50 (PMNL) [µM]
1 | CC(=O)C1=C(O)C=C2Oc3c(C(C)=O)c(O)c(C)c(O)c3[C@@]2(C)C1=O [(+)-USNIC ACID] | > 200 | 1.47 | < 1 | 42
2 | O=C1c2c(O)cccc2Cc2cccc(O)c21 [ANTHRALIN] | 79 |  | 24.2 | 
3 | COC(=O)c1c(C)cc(OC(=O)c2c(C)cc(O)c(C=O)c2O)c(C)c1O [ATRANORIN] | > 200 | 0 | 11.5 | 6
4 | COC(=O)c1c(C)cc(O)c(C)c1O [ATRARIC ACID] | > 200 | 1.43 | 5.95 | > 60
5 | COc1cc(C)c(C(=O)Oc2cc(C)c(C(=O)O)c(O)c2C)c(OC)c1C [DIFFRACTAIC ACID] | > 200 | 0.12 | < 1 | 8
6 | CCOC(=O)c1c(C)cc(O)c(C=O)c1O [ETHYL HEMATOMMATE] | > 200 | 0.3 | 12.2 | 40
7 | Cc1cc(OC(=O)c2c(C)cc(OC(=O)c3c(C)cc(O)cc3O)cc2O)cc(O)c1C(=O)O [GYROPHORIC ACID] | > 200 | 0.12 | 3.63 | > 60
8 | CC(Cc1ccc(O)c(O)c1)C(C)Cc1ccc(O)c(O)c1 (centres undefined) [NORDIHYDROGUAIARETIC ACID] | 2 | 0.23 | > 100 | 0.4
9 | C=C1C(=O)O[C@@H](CCCCCCCCCCCCC)[C@@H]1C(=O)O [PROTOLICHESTERINIC ACID] | > 200 | 0.08 | < 1 | 9
